Like-named read-outs stand apart in the source and are kept apart here.
Key:
[1] = target: T1, NTR1 (Homo sapiens, UniProt P30989); test: β-Arrestin2-GFP NTR1 high content assay; format: cell-based
Target sequence in this assay (P30989 whole entry, species assumed): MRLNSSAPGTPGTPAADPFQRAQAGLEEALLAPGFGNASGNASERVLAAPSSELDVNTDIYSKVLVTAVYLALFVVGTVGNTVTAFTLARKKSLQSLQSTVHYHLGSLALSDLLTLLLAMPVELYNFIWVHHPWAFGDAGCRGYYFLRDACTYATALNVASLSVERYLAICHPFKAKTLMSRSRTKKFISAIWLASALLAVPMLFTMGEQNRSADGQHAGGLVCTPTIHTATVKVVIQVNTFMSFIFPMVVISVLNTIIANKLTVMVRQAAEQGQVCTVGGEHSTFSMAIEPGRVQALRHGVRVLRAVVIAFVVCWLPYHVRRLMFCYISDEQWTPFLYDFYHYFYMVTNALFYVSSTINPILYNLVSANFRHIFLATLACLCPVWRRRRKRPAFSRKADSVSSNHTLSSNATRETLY

[2] = target: T1, NTR1; settings: cited from earlier work
Target sequence in this assay (P30989 whole entry, species assumed): as above

[3] = target: T2, NTR2 (Homo sapiens, UniProt O95665); test: NTR2 counterscreen, same high-content β-arrestin format; format: cell-based; settings: high-content assay format
Target sequence in this assay (O95665 whole entry, species assumed): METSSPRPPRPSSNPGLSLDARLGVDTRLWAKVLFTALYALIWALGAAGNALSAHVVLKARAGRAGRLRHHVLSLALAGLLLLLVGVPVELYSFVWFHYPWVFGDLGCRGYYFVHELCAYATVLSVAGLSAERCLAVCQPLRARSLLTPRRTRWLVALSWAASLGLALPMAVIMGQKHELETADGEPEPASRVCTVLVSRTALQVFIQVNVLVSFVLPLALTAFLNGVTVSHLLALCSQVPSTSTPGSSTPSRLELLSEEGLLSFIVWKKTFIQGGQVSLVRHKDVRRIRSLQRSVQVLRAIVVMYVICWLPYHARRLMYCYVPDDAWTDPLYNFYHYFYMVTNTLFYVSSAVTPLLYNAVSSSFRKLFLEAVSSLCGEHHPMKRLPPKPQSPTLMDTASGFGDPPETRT

[4] = target: T1, NTR1; test: Ca2+ flux assay; format: cell-based
Target sequence in this assay (P30989 whole entry, species assumed): as the sequence (P30989 whole entry, species assumed) above

[5] = target: T1, NTR1; test: [125I]-NT radioligand binding to cell membranes; settings: [125I]-NT 0.02 nM, increasing concentrations of compound
Target sequence in this assay (P30989 whole entry): as the sequence (P30989 whole entry, species assumed) above

[6] = target: T2, NTR2; test: [125I]-NT radioligand binding to cell membranes; settings: [125I]-NT 0.02 nM
Target sequence in this assay (O95665 whole entry): as the sequence (O95665 whole entry, species assumed) above

[7] = target: mouse NTR (Mus musculus, UniProt O88319); test: [125I]-NT radioligand binding to cell membranes; settings: [125I]-NT 0.02 nM
mouse NTR, sequence (O88319 whole entry): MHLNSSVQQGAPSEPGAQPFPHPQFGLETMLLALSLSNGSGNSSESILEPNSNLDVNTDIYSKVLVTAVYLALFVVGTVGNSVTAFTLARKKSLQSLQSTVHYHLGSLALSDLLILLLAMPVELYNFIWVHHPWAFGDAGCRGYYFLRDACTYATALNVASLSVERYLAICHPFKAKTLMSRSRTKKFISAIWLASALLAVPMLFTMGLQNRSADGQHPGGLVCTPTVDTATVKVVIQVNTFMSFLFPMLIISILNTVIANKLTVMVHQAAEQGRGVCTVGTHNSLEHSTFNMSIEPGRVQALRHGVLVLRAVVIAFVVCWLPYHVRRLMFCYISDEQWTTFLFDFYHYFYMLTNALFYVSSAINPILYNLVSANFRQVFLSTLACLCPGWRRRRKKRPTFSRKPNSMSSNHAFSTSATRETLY

[8] = target: GPR35 (Homo sapiens, UniProt Q9HC97); test: GPCR cross reactivity, high-content assay format; format: cell-based
GPR35, sequence (Q9HC97 whole entry, species assumed): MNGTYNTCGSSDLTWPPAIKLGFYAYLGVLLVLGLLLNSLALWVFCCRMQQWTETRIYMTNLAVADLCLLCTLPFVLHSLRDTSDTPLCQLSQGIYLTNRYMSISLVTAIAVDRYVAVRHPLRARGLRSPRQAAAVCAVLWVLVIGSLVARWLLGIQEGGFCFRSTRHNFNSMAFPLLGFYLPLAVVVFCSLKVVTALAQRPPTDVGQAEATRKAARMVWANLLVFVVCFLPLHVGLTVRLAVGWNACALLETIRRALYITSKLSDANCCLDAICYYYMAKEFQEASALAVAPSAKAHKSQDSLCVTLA

[9] = target: GPR55 (Homo sapiens, UniProt Q9Y2T6); test: GPCR cross reactivity, high-content assay format; format: cell-based
GPR55, sequence (Q9Y2T6 whole entry, species assumed): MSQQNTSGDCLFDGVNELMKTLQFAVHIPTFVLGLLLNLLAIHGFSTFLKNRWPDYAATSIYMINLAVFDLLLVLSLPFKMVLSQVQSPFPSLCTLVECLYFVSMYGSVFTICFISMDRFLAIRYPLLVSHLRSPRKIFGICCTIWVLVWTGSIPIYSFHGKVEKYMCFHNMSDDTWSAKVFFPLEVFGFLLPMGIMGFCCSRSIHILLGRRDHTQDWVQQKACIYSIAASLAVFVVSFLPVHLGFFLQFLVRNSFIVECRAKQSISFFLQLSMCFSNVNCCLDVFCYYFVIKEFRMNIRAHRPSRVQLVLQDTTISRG

[10] = target: K-opioid (Homo sapiens, UniProt P41145); test: GPCR cross reactivity, high-content assay format; format: cell-based
K-opioid, sequence (P41145 whole entry): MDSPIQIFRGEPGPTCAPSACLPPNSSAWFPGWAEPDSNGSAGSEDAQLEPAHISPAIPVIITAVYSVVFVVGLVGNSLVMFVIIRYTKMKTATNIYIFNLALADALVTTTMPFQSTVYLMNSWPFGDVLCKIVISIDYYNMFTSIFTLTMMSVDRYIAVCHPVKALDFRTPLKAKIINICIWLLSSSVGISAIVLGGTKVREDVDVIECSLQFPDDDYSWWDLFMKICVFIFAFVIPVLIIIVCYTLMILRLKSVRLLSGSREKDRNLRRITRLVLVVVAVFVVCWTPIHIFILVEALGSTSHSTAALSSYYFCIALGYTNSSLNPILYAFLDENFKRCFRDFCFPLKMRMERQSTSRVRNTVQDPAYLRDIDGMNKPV

[11] = test system: dopamine transporter knockout (DAT−/−) mice; test: Open field locomotor activity in dopamine transporter knockout mice; format: in vivo, mouse; settings: 2 hr post-treatment
Procedure, shortened: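 Male and female DAT KO mice on a C57BL/6J background, 12–24 wk, 18–30 g, age- and sex-matched, randomised, tested early in the light cycle. After 30 min open-field acclimation, dosed at 10 ml/kg i.p. (vehicle 4% DMSO in saline) or p.o. as HCl salt in distilled water (after 5 daily water-gavage habituations). Infrared beam-break horizontal distance in 5-min bins; total summed 30–150 min.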

[12] = Adverse effects in dosed animals; format: in vivo; settings: animals dosed in the DAT knockout mouse study

Structure (SMILES): COc1cc2nc(C3CC3)nc(N3CCN(c4ccccc4OC)CC3)c2cc1OC [compound 7]
- Emax [1]: 100%
- activity in Ca2+ flux assay, compound alone [2]: no activity

Structure (SMILES): COc1cc2nc(C3CC3)nc(C3CCN(c4ccccc4OC)CC3)c2cc1OC [19a]
- EC50 (β-Arrestin2-GFP NTR1 potency) ([1]; relative to the EC100 (100 nM) of the NT(8–13) peptide control, average ± SEM (n=4 unless otherwise noted in parentheses)): not active

Structure (SMILES): COc1ccccc1C1CCN(c2nc(C3(F)CC3)nc3ccc(N(C)CCO)cc23)CC1 [compound 18, 2-({2-(1-Fluoro-cyclopropyl)-4-[4-(2-methoxy-phenyl)-piperidin-1-yl]-quinazolin-6-yl}-methyl-amino)-ethanol]
- effect on the potency of NT in the NTR1 high-content (β-arrestin2-GFP) assay ([1]; 18 (SBI-553) 0.5−356 nM): no effect
- cross reactivity [3]: no cross reactivity
- activity in Ca2+ flux assay, compound alone ([4]; compound alone, without NT): no activity
- shift of the NT EC50 in the Ca2+ flux assay ([4]; rightward shift in the presence of 2.15 μM compound): > 30 fold
- enhancement of neurotensin peptide binding [5]: significant enhancement
- enhancement of neurotensin peptide binding [6]: but not human NTR2
- enhancement of neurotensin peptide binding [7]: significant enhancement
- cross reactivity [8]: no cross reactivity
- cross reactivity [9]: no cross reactivity
- cross reactivity [10]: no cross reactivity
- effect on basal hyperlocomotion ([11]; IP dosing, 12 mg/kg): attenuated hyperlocomotion
- effect on basal hyperlocomotion ([11]; PO dosing, 10, 30 or 100 mg/kg as the HCl salt): attenuated hyperlocomotion
- adverse effects in dosed animals [12]: did not show any adverse effects

From article PMC7003992 (Journal of medicinal chemistry, 2019)
